These results are taken from article PMC3060995 (Peptides, 2011).

Assay [1] has as its system food intake in freely-feeding rats. The experiment in a line: 3-h IV infusion at dark onset, food intake in non-food-deprived rats. It is filed as in vivo, rat (male Sprague-Dawley). An outline of the steps:
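Male Sprague-Dawley rats (350–500 g), housed individually on a 12:12-h light-dark cycle, had ad libitum ground chow. They were jugular-catheterised and tethered to infusion swivels. Each received a single 3-h jugular infusion per day of test compound or vehicle (0.15 M NaCl, 0.1% BSA). Food intake was recorded continuously from bowl weight. Rats with non-patent catheters (Brevital test) were excluded. Analysis used repeated-measures ANOVA with paired t-tests.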

The test system is the same in assay [2]. The following applies: cited from earlier work.
The mark [3] stands for this setting: 15 pmol/kg/min, 3-h IV infusion at dark onset, vs vehicle, 11–15 rats.

For peptide YY(3–36)-amide [PYY(3–36)-NH2], the “effect on food intake” value in assay [1] (setting [3]) is listed as “significantly reduced food intake”. Further, the “reduction of 3-h food intake” value in assay [1] (15 pmol/kg/min, 3-h jugular vein infusion beginning 15 min before dark onset, vs vehicle, 11–16 rats, group means) worked out at 29%. In addition, in assay [1] (50 pmol/kg/min, 3-h jugular vein infusion beginning 15 min before dark onset, vs vehicle, 11–16 rats, group means), the “inhibition of 3-h food intake” value is given as 42%. In addition, in assay [1] (3-h IV infusion at dark onset, rats), the “relative anorexigenic potency (comparison between PYY forms)” value is on record as “more potent than Ser^13(PO3)-PYY(3–36)-NH2”. The “approximate mean effective dose for inhibition of food intake” value in assay [2] (3-h IV infusion at dark onset, rats, previously determined) is given as around 15 pmol/kg/min. The “potency in reducing food intake relative to PYY(1–36)-NH2” value in assay [2] (3-h IV infusion during the early dark period, freely-feeding rats) is on record as “an order of magnitude more potent”.
For peptide YY(1–36)-amide [PYY(1–36)-NH2], the “effect on food intake” value in assay [1] (setting [3]) is “significantly smaller effect”; in assay [1] (50 pmol/kg/min, 3-h IV infusion at dark onset, vs vehicle, 11–16 rats) it was “similarly reduced food in a dose-dependent manner”; in assay [1] (150 pmol/kg/min, 3-h IV infusion at dark onset, vs vehicle, 11–16 rats) it was “similarly reduced food in a dose-dependent manner”.
